Values belong to the compound of their own block, whether it stands above or below them.
What was measured:
[1] = system: Zucker obese (fa/fa) rats; test: Zucker obese rat, 24-week treatment: plasma parameters; type: in vivo; conditions: for change in plasma cholesterol versus ZK / change in plasma triglycerides versus ZK: after 24 weeks, 30 mg/kg/day; for insulin resistance (HOMA-IR) versus ZK / reduction of hyperinsulinaemia (plasma insulin) versus ZK / effect on plasma glucose levels: end of 24-week treatment; for effect on plasma glucose levels: fasting
How it was run: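 Male Zucker fa/fa rats (lean littermates as reference), 12 per group, received test compound in drinking water at 30 mg/kg/24 h from week 6 to week 30. Plasma spun 15 min at 4°C and stored at –80°C. Cholesterol, triglycerides, glucose and insulin measured by enzymatic-colorimetric kits. HOMA-IR calculated from fasting glucose and insulin.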

[2] = system: Zucker obese (fa/fa) rats; test: Zucker obese rat: renal morphology and morphometry; type: in vivo; conditions: for mean glomerular diameter / glomerular and interstitial changes (glomerulosclerosis, tubulointerstitial damage) versus ZK: 30 weeks; for mean glomerular diameter: ZK 1.098 ± 0.05; for glomerular and interstitial changes (glomerulosclerosis, tubulointerstitial damage) versus ZK: light microscopy
[3] = Zucker obese rat: carnosine levels in plasma, urine and renal tissue; type: in vivo; conditions: for Carnosine level, Urine: no compound given during 24 hr in metabolic cage
[4] = Stability in rat kidney S 9000 fraction; type: in vitro ADME
How it was run: (§1)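 Matrices were human serum (healthy donors, 25–30 yr), human liver S9000 fraction or rat kidney S9000 fraction (0.25 g/ml), pre-warmed 10 min at 37°C. Test compound added from a 1 mM solution in 10 mM PBS, pH 7.4; PBS-only controls run alongside. Sampled at 0–120 min, with 24 h added for serum. Internal standard added, then perchloric acid deproteinization (15 min, 4°C), centrifugation and LC-MS/MS.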

[5] = system: Zucker obese (fa/fa) rats; test: Zucker obese rat: kidney cholesterol and triglycerides content; type: in vivo; conditions: end of 24-week treatment, S 9.000 kidney fraction
How it was run: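 Zucker fa/fa rats dosed via drinking water at 30 mg/kg/24 h from week 6 to week 30; six rats per group used for tissue. Kidney frozen in liquid nitrogen. Total cholesterol and triglycerides measured with commercial kits in S9000 kidney fraction (0.25 g/ml), expressed as μg/mg protein.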

[6] = system: Zucker obese (fa/fa) rats; test: Zucker obese rat, 24-week treatment: body weight and food intake; type: in vivo; conditions: 30 weeks of age, 30 mg/kg/day for 24 weeks
How it was run: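 Male Zucker fa/fa rats bought at 5 weeks, with lean Fa/Fa littermates as reference. Housed singly at 22 ± 1°C on a 12 h light/dark cycle, standard chow, 1 week acclimation. Randomized to three groups of 12. Test compound given in drinking water, concentration adjusted weekly to 30 mg/kg/24 h, from week 6 to week 30.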

[7] = Stability in human liver S 9.000 fraction; type: in vitro ADME; conditions: within 15 min, then unchanged until 120 min
How it was run: as §1

[8] = system: Zucker obese (fa/fa) rats; test: Zucker obese rat: renal function; type: in vivo; conditions: for restraint of proteinuria/albuminuria/creatininuria: 24 hr urinary excretion, end of treatment; for change in creatinine clearance (GFR) versus ZK / change in plasma creatinine concentration versus ZK / restraint of the increase in urinary albumin-to-creatinine ratio: end of 24-week treatment
[9] = ACR quenching ability in homogeneous solution; conditions: 60 min; for percentage amount of ACR quenched: ACR 50 μM, quencher 500 μM (1:10); for ACR disappeared: ACR 200 μM, 1:10 molar excess
[10] = system: Zucker obese (fa/fa) rats; test: Zucker obese rat: kidney protein carbonyl content; type: in vivo; conditions: for Kidney PCOs: end of the experiment; for reduction of kidney PCOs versus ZK: kidney homogenates
How it was run: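 Kidneys taken at week 30 from Zucker fa/fa rats (six per group) given test compound in drinking water at 30 mg/kg/24 h. Homogenate 25% w/v in 0.15 M KCl, pH 7.4, with protease inhibitors, centrifuged at 12,000 ×g for 10 min. Total protein carbonyls read at 366 nm (ε 22,000/M/cm), expressed as nmoles/mg protein.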

[11] = system: Zucker obese (fa/fa) rats; test: Zucker obese rat: systolic blood pressure by tail-cuff plethysmography; type: in vivo; conditions: end of the experiment (30 weeks)
How it was run: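 Zucker fa/fa rats dosed in drinking water (30 mg/kg/24 h, weeks 6–30). Systolic pressure taken monthly by tail-cuff plethysmography in conscious, unanaesthetized rats pre-warmed 30 min at 37°C and restrained in a plastic chamber. Heart rate taken from the arterial pulse wave.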

Stability = type: in vitro ADME, human; conditions: for stability to enzymatic hydrolysis in human serum: 37°C, followed over 24 hrs
How it was run: as §1

[12] = system: Zucker obese (fa/fa) rats; test: Zucker obese rat: tail tendon collagen solubility and Ehrlich adducts; type: in vivo; conditions: for reduction of Ehrlich positive material versus ZK: not significant; for Collagen solubility: acetic acid; for Collagen solubility / Ehrlich adducts: end of the experiment
How it was run: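 Tail tendons from treated Zucker fa/fa rats (drinking water, 30 mg/kg/24 h, weeks 6–30) cleaned and washed in ice-cold 75 mM phosphate buffer, pH 7.00, then lyophilized. Solubility determined on 10 mg samples; hydroxyproline measured after acid hydrolysis, collagen taken as 14% hydroxyproline. Ehrlich adducts and fluorescence (ex 365/em 416 nm) measured on 50 mg pepsin-digested collagen, blank-corrected, per mg collagen.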

[13] = Pharmacokinetic profile in the rat after oral administration; type: in vivo, Sprague-Dawley rats; conditions: for Cmax: pre-dose concentration subtracted
How it was run: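 Single oral dose of 100 mg/kg given to three male Sprague-Dawley rats per test compound. Plasma sampled pre-dose and at 0.25, 0.5, 1, 2, 4, 6 and 24 h, stored at –80°C, and assayed by LC-MS/MS. Pre-dose (endogenous) level subtracted. Non-compartmental analysis: Cmax and tmax read from raw data; AUC0–tlast by linear trapezoidal rule.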

[14] = system: Zucker obese (fa/fa) rats; test: Zucker obese rat: urinary oxidative/carbonyl stress indices; type: in vivo; conditions: end of the experiment; for AGEs: urine fluorescence; for CAR-HNE level / 8-epi-PGF2α level: urine; for CAR-HNE level: LC-ESI-MS/MS
How it was run: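 24 h urine from treated Zucker fa/fa rats (drinking water, 30 mg/kg/24 h, weeks 6–30). 8-epi-PGF2α and TXB2 measured by enzyme immunoassay. Low-molecular-weight AGEs read by fluorescence (ex 370/em 440 nm), expressed per mg urinary creatinine. CAR-HNE Michael adduct quantified by LC-ESI-MS/MS.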

[15] = HNE quenching ability in homogeneous solution; conditions: HNE 200 μM; for HNE quenched: 1:10 molar excess, 24 hrs of incubation; for residual amount of HNE: quencher 2 mM (1:10), phosphate buffer pH 7.4, 37°C, 60 min
[16] = human beings receiving 450 mg, 15 min up to 300 min; cited from earlier work
Stability in rat serum = type: in vitro ADME
[17] = cited from earlier work
[18] = male, Sprague-Dawley, rat, plasma, po, 100 mg/kg

increase in kidney CAR content compared to ZK ([3]; end of the experiment): 14.4 fold
increase of plasma carnosine concentration ([3]; end of the experiment): > 10 fold
Carnosine level, Plasma ([3]; end of the experiment, 30 mg/kg/day for 24 weeks): 5.37 ± 3.04 nmol/mL
Carnosine level, Urine ([3]; end of the experiment): 10,069 ± 1844 ^* ^*/°°° nmol/day
remaining in rat kidney ([4]; 120 min of incubation): 91%
hydrolysis in human liver [7]: ~30%
decrease in human serum (Stability; after 24 hrs of incubation): 6%
half-life ([13]; oral 100 mg/kg, rat plasma): 3.36 h
systemic exposure up to infinite time AUC(0–∞) ([13]; oral 100 mg/kg, rat plasma): 318.62 ± 24.75 µM·h
time until plasma concentration returned to baseline ([13]; oral 100 mg/kg, rat plasma): 24 h
Cmax ([13]; oral 100 mg/kg, rat plasma): 52.86 ± 2.86 µM
tmax ([13]; oral 100 mg/kg, rat plasma, 100 mg/kg): 2 h
SMILES: NCCC(=O)N[C@H](Cc1c[nH]cn1)C(=O)O [D-CAR, β-alanyl-D-histidine]
change in plasma cholesterol versus ZK [1]: –45%
change in plasma triglycerides versus ZK [1]: –43%
insulin resistance (HOMA-IR) versus ZK [1]: significantly improved
reduction of hyperinsulinaemia (plasma insulin) versus ZK [1]: 33.03%
effect on plasma glucose levels [1]: did not significantly affect
mean glomerular diameter [2]: 1.042 ± 0.005
GBM thickness ([2]; electron microscopy, four animals per group): 3.75 ± 0.8 nm
glomerular and interstitial changes (glomerulosclerosis, tubulointerstitial damage) versus ZK [2]: not significantly modified
Carnosine level, Kidney ([3]; end of the experiment): 127.7 ± 17.00 ^* ^*/°°° nmol/g wet tissue
total cholesterol content in kidney [5]: 6.668 ± 0.5087 μg/mg protein
triglycerides content in kidney [5]: 10.66 ± 0.3616 μg/mg protein
body weight difference versus LN [6]: +40%
body weight difference versus ZK [6]: –9%
restraint of proteinuria/albuminuria/creatininuria [8]: approximately 50%
change in creatinine clearance (GFR) versus ZK [8]: +25.1%
change in plasma creatinine concentration versus ZK [8]: –36%
restraint of the increase in urinary albumin-to-creatinine ratio [8]: 65–70%
percentage amount of ACR quenched [9]: 65.0 ± 3.3%
ACR disappeared [9]: ~100%
Kidney PCOs [10]: 6.61 ± 1.52 ^* nmol/mg prot
reduction of kidney PCOs versus ZK [10]: 42.61%
SBP [11]: 137 ± 4 mmHg
reduction of SBP versus ZK [11]: 15.7%
stability to enzymatic hydrolysis in human serum (Stability): remained unchanged until 6 hrs incubation
reduction of Ehrlich positive material versus ZK [12]: ~21.7%
Collagen solubility ([12]; tail tendon collagen): 71.4 ± 3.14 ^* ^* %
Ehrlich adducts ([12]; tail tendon collagen): 0.747 ± 0.384 µmol/mg
effect on urinary TXB2 excretion rates [14]: did not affect
increase in urinary CAR-HNE levels compared to ZK [14]: 2.2 fold
AGEs [14]: 324.4 ± 21.8 ^* ^* FU/mg creatinine/day
CAR-HNE level [14]: 0.982 ± 0.33 nmol/day
8-epi-PGF2α level [14]: 42.1 ± 3.9 ng/day
HNE quenched [15]: ~100%
residual amount of HNE [15]: 46.9 ± 2.3%

concentration at 24 weeks ([3]; Zucker obese, rat, plasma, oral, 30 mg/kg/day): 0.473 ± 0.13 µM
Carnosine level, Kidney ([3]; end of the experiment): 14.67 ± 2.09 nmol/g wet tissue
increase in kidney CAR content compared to ZK ([3]; end of the experiment): 1.6 fold
Carnosine level, Urine ([3]; end of the experiment): 32.62 ± 1.25 nmol/day
hydrolysis in rat kidney ([4]; during the sample processing time): about 93%
hydrolysis in human liver [7]: ~30%
time to disappearance in human serum (Stability; in vitro studies in the authors' laboratories): ≤ 5 min
half-life [13, 18]: 0.24 ± 0.02 h
tmax [13, 18]: 1 h
systemic exposure up to infinite time AUC(0–∞) ([13]; oral 100 mg/kg, rat plasma): 118.45 ± 9.24 µM·h
time until plasma concentration returned to baseline ([13]; oral 100 mg/kg, rat plasma): 2 h
Cmax ([13]; oral 100 mg/kg, rat plasma): 147.7 ± 6.50 µM
SMILES: NCCC(=O)N[C@@H](Cc1cnc[nH]1)C(=O)O [L-CAR, β-alanyl-L-histidine]
change in plasma cholesterol versus ZK [1]: –40%
change in plasma triglycerides versus ZK [1]: –35%
insulin resistance (HOMA-IR) versus ZK [1]: significantly improved
reduction of hyperinsulinaemia (plasma insulin) versus ZK [1]: 28.08%
effect on plasma glucose levels [1]: did not significantly affect
mean glomerular diameter [2]: 1.023 ± 0.02
glomerular and interstitial changes (glomerulosclerosis, tubulointerstitial damage) versus ZK [2]: not significantly modified
total cholesterol content in kidney [5]: 6.31 ± 0.5115 μg/mg protein
triglycerides content in kidney [5]: 12.01 ± 0.9528 μg/mg protein
body weight difference versus LN [6]: +35.8%
body weight difference versus ZK [6]: –12%
restraint of proteinuria/albuminuria/creatininuria [8]: approximately 50%
change in creatinine clearance (GFR) versus ZK [8]: +28.3%
change in plasma creatinine concentration versus ZK [8]: –31.7%
restraint of the increase in urinary albumin-to-creatinine ratio [8]: 65–70%
percentage amount of ACR quenched [9]: 63.8 ± 3.5%
ACR disappeared [9]: ~100%
Kidney PCOs [10]: 8.83 ± 1.91 nmol/mg prot
reduction of kidney PCOs versus ZK [10]: 23.4%
CAR in serum after oral supplementation [16]: No CAR was detected in serum specimens
SBP [11]: 145 ± 3 mmHg
reduction of SBP versus ZK [11]: 11.5%
stability in rat serum (Stability in rat serum): no significant reduction within at least 6 hrs
stability to enzymatic hydrolysis in human serum (Stability): rapidly disappeared in human serum at the first time-point (60 min.)
reduction of Ehrlich positive material versus ZK [12]: ~9.1%
increase of collagen solubility compared to ZK ([12]; tail tendon collagen): 66.4%
Collagen solubility ([12]; tail tendon collagen): 65.4 ± 2.58 ^* %
Ehrlich adducts ([12]; tail tendon collagen): 0.868 ± 0.39 µmol/mg
time to hydrolysis in human serum [17]: ≤ 5 min
effect on urinary TXB2 excretion rates [14]: did not affect
increase in urinary CAR-HNE levels compared to ZK [14]: 1.7 fold
AGEs [14]: 337.2 ± 28.7 ^* FU/mg creatinine/day
CAR-HNE level [14]: 0.749 ± 0.37 nmol/day
8-epi-PGF2α level [14]: 37.6 ± 4.3 ng/day
HNE quenched [15]: ~100%
residual amount of HNE [15]: 46.2 ± 2.73%

— paper PMC4373334 (Journal of Cellular and Molecular Medicine, 2010)
